# Experimental data from ChEMBL document CHEMBL3286090, “Cryptocaryol Structure-Activity Relationship Study of Cancer Cell Cytotoxicity and Ability to Stabilize PDCD4” (ACS Med Chem Lett, 2014).
# pIC50: −log10 of the molar value. Activity calls are given as the source filed them. No cut-off for these calls is given here.
# Key:
# [1] = molecular target: T1, Programmed cell death protein 4 (Homo sapiens) (UniProt Q53EL6); assay: Inhibition of TPA-induced PDCD4 degradation in human MCF7 cells at 1 uM treated 30 mins before TPA challenge measured after 6 hrs by Western blot analysis relative to TPA treated control; type: cell-based
# T1 sequence (whole entry): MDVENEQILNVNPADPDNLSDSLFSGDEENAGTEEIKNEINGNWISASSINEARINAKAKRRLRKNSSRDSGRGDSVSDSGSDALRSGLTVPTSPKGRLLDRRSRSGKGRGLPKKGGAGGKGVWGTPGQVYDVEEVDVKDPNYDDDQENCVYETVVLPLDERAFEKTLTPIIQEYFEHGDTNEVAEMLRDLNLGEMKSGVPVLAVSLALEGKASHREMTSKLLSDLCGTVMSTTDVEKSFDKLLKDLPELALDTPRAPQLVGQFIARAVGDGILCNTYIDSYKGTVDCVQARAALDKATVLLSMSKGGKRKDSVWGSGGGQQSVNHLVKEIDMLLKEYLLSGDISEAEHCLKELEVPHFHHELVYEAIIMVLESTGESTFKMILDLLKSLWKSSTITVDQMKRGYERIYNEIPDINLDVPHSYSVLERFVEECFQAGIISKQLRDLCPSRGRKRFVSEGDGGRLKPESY
# In short: (§1)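 MCF-7 seeded at 100,000 cells/well, grown 24 h, then given cryptocaryol analogues (1 μM) or rapamycin (10 nM). TPA (20 nM) added 30 min later. After a further 6 h, cells scraped and lysed in RIPA. Lysate run on 12% SDS-PAGE, blotted to PVDF, probed for PDCD4 and β-actin, chemiluminescence detection. Signal expressed relative to cells given TPA alone.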
# MCF7 [2] = assay: Cytotoxicity against human MCF7 cells after 72 hrs by MTT assay; type: functional, cell-based; details: MCF7, 72 h
# In short: (§2)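 Cancer cell lines exposed to compound over a concentration range; viability read by MTT; IC50 in μM derived from dose-response.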
# HT-29 [3] = assay: Cytotoxicity against human HT-29 cells after 72 hrs by MTT assay; type: functional, cell-based; details: HT-29, 72 h; in short: as §2
# [4] = Cytotoxicity against human H460 cells after 72 hrs by MTT assay; type: functional, cell-based; details: NCI-H460, 72 h; in short: as §2
# [5] = molecular target: T1, Programmed cell death protein 4 (Homo sapiens); assay: Inhibition of TPA-induced PDCD4 degradation in human MCF7 cells at 10 nM treated 30 mins before TPA challenge measured after 6 hrs by Western blot analysis relative to TPA treated control; type: cell-based; in short: as §1
# HT-29 [6] = assay: Potentiation of 5-fluorouracil-induced cytotoxicity against human HT-29 cells after 72 hrs by MTT assay in absence of TPA; type: functional, cell-based
# HT-29 [7] = assay: Potentiation of camptothecin-induced cytotoxicity against human HT-29 cells after 72 hrs by MTT assay in absence of TPA; type: functional, cell-based
# HT-29 [8] = assay: Potentiation of digitoxin-induced cytotoxicity against human HT-29 cells after 72 hrs by MTT assay in absence of TPA; type: functional, cell-based
# In short: (§3)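 HT-29 cells pretreated for 12 h with cryptocaryol at 1 μM, with rapamycin at 10 nM as the reference stabilizer, then exposed to digitoxin over a concentration range without TPA. The read-out was the digitoxin IC50 under the combination.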
# HT-29 [9] = assay: Potentiation of camptothecin-induced cytotoxicity against human HT-29 cells after 72 hrs by MTT assay in presence of TPA; type: functional, cell-based
# HT-29 [10] = assay: Potentiation of 5-fluorouracil-induced cytotoxicity against human HT-29 cells after 72 hrs by MTT assay in absence of TPA
# HT-29 [11] = assay: Potentiation of camptothecin-induced cytotoxicity against human HT-29 cells at 1 nM to 10 uM after 72 hrs by MTT assay; type: functional, cell-based
# HT-29 [12] = assay: Potentiation of digitoxin-induced cytotoxicity against human HT-29 cells at 1 nM to 10 uM after 72 hrs by MTT assay; type: functional, cell-based
# MCF7 [13] = assay: Potentiation of camptothecin-induced cytotoxicity against human MCF7 cells at 1 uM treated 30 mins before TPA challenge measured after 72 hrs by MTT assay; type: functional, cell-based
# HT-29 [14] = assay: Potentiation of camptothecin-induced cytotoxicity against human HT-29 cells at 1 uM after 72 hrs by MTT assay in absence of TPA; type: functional, cell-based
# HT-29 [15] = assay: Potentiation of digitoxin-induced cytotoxicity against human HT-29 cells at 1 uM after 72 hrs by MTT assay in absence of TPA; type: functional, cell-based; in short: as §3
# HT-29 [16] = assay: Potentiation of 5-fluorouracil-induced cytotoxicity against human HT-29 cells after 72 hrs by MTT assay in presence of TPA; type: functional, cell-based
# MCF7 [17] = assay: Potentiation of camptothecin-induced cytotoxicity against human MCF7 cells at 1 nM to 10 uM after 72 hrs by MTT assay; type: functional
# MCF7 [18] = assay: Potentiation of digitoxin-induced cytotoxicity against human MCF7 cells at 1 nM to 10 uM after 72 hrs by MTT assay; type: functional
# HT-29 [19] = assay: Potentiation of camptothecin-induced cytotoxicity against human HT-29 cells at 1 uM after 72 hrs by MTT assay in presence of TPA; type: functional, cell-based
Structure (SMILES),Ratio [1],pIC50 (MCF7 [2]),pIC50 (HT-29 [3]),pIC50 [4],further results
CCCCCCCCCCCCCCC[C@@H](O)C[C@H](O)C[C@H](O)C[C@H](O)C[C@H](O)C[C@@H]1CC=CC(=O)O1,3.8,4.59,5.39,5.10,–
CCCCCCCCCCCCCCC[C@@H](C[C@@H](O)C[C@@H](O)C[C@@H](O)C[C@@H](O)CCO)OC(C)=O,2.8,3.79,2.89,< 3.00,–
CCCCCCCCCCCCCCC[C@@H](C[C@H](O)C[C@H](O)C[C@H](O)C[C@H](O)C[C@@H]1CC=CC(=O)O1)OC(C)=O,1.9,4.88,5.31,5.11,–
CO[C@H]1C[C@@H]2CC[C@@H](C)[C@@](O)(O2)C(=O)C(=O)N2CCCC[C@H]2C(=O)O[C@H]([C@H](C)C[C@@H]2CC[C@@H](O)[C@H](OC)C2)CC(=O)[C@H](C)/C=C(\C)[C@@H](O)[C@@H](OC)C(=O)[C@H](C)C[C@H](C)/C=C/C=C/C=C/1C,–,–,–,–,Ratio [5]: 6.6; Activity (HT-29 [6]): inactive; Activity (HT-29 [7]): inactive; Activity (HT-29 [8]): inactive; Activity (HT-29 [9]): inactive; Activity (HT-29 [10]): inactive
CCCCCCCCCCCCCCC[C@H](O)C[C@@H](O)C[C@@H](O)C[C@@H](O)C[C@@H](O)CCO,1.8,< 3.30,< 2.82,< 2.82,–
CCCCCCCCCCCCCCC[C@@H](C[C@@H](O)C[C@@H](O)C[C@@H](O)C[C@@H](O)C[C@H]1CC=CC(=O)O1)OC(C)=O,4.5,5.24,5.54,5.42,Activity (HT-29 [11]): inactive; Activity (HT-29 [12]): inactive; Activity (MCF7 [13]): inactive; Activity (HT-29 [14]): inactive; Activity (HT-29 [15]): inactive; Activity (HT-29 [16]): inactive; Activity (HT-29 [6]): inactive; CI (MCF7 [17]): 1.12; CI (MCF7 [18]): 1.04; Activity (HT-29 [19]): inactive
CCCCCCCCCCCCCCC[C@H](O)C[C@@H](O)C[C@@H](O)C[C@@H](O)C[C@@H](O)C[C@H]1CC=CC(=O)O1,3.6,5.09,5.38,5.27,Activity (HT-29 [11]): inactive; Activity (HT-29 [12]): inactive; Activity (HT-29 [14]): inactive; Activity (HT-29 [15]): inactive; CI (MCF7 [17]): 0.78; CI (MCF7 [18]): 1.34; Activity (HT-29 [19]): inactive
CCCCCCCCCCCCCCC[C@H](C[C@H](O)C[C@H](O)C[C@H](O)C[C@H](O)C[C@@H]1CC=CC(=O)O1)OC(C)=O,3.6,5.05,5.62,5.40,–
